Blank lines part the entries; values can stand above or below the compound they belong to.
What was measured:
[1] = Cmax in rat at 5 mg/kg, po; assay type: ADME, organism-based; set-up: dose 5 mg/kg, route oral; settings: in vivo
Method in brief: (§1)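 Male Sprague-Dawley rats (275-300 g), fasted overnight with 10% dextrose in water; single oral gavage 5 mg/kg in 0.5% Methocel/0.3% Tween-80 (10 mL/kg). Carotid cannula sampling at 0-8 h; plasma pooled from three rats per time point, solid-phase extracted, LC-MS quantified; noncompartmental analysis. F derived using the 2 mg/kg iv arm.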

[2] = Oral bioavailability in rat at 5 mg/kg; assay type: ADME, organism-based; settings: in vivo; method in brief: as §1
[3] = Clearance in rat at 2 mg/kg, iv; assay type: ADME, organism-based; set-up: dose 2 mg/kg, route intravenous; settings: in vivo
Method in brief: (§2)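 Male Sprague-Dawley rats (275-300 g), fasted overnight with 10% dextrose water access, given 2 mg/kg intravenously. Blood drawn via right carotid cannula at 5 min and 0.25-8 h; plasma pooled from three animals per time point, solid-phase extraction, LC-MS measurement; parameters from noncompartmental analysis.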

[4] = Inhibition of HCV NS3 protease; set-up: species or system Hepacivirus hominis
Method in brief: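 Genotype 1b NS3-NS4A (0.5 nM) with 5 μM fluorogenic depsipeptide substrate anthranilyl-DDIVPAbu[C(O)-O]AMY(3-NO2)-TW-OH in 50 mM Tris-HCl pH 8.0, 0.25 M sodium citrate, 0.01% dodecyl maltoside, 1 mM TCEP, 5% DMSO; 60-70 min at 23 °C, stopped with 1 M MES pH 5.8; product fluorescence read; IC50 from percent inhibition by nonlinear fit.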

Hepatitis C virus = assay: Antiviral activity against HCV Con1 by cell based-luciferase reporter gene assay; assay type: functional, organism-based, Hepacivirus hominis
Method in brief: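 Bicistronic luciferase reporter replicon cells (Con1 genotype 1b NS2-NS5B) exposed to compound for 72 h; luciferase read with Bright-Glo substrate by luminescence. EC50 fitted by nonlinear regression.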

[5] = AUC (0 to infinity) in rat at 5 mg/kg, po; assay type: ADME, organism-based; set-up: time infinity, dose 5 mg/kg, route oral; settings: plasma; method in brief: as §1
[6] = Half life in rat at 2 mg/kg, iv; assay type: ADME, organism-based; set-up: dose 2 mg/kg, route intravenous; settings: in vivo; method in brief: as §2
[7] = Volume of distribution at steady state in rat at 2 mg/kg, iv; assay type: ADME, organism-based; set-up: dose 2 mg/kg, route intravenous; settings: in vivo, read-out: Vdss; method in brief: as §2

Compound: C=C[C@@H]1C[C@]1(NC(=O)[C@@H]1C[C@@H](Oc2cc(-c3ccccc3)nc3cc(OC)ccc23)CN1C(=O)[C@@H](NC(=O)OC1CCCC1)C(C)(C)C)C(=O)O
IC50 [4]: 14 nM
EC50 (Hepatitis C virus): 550 nM

Compound: C=C[C@@H]1C[C@]1(NC(=O)[C@@H]1C[C@@H](Oc2cc(-c3csc(NC(=O)OC)n3)nc3c(Br)c(OC)ccc23)CN1C(=O)[C@@H](NC(=O)OC1CCCC1)C(C)(C)C)C(=O)O
IC50 [4]: 6 nM
EC50 (Hepatitis C virus): 3 nM

Compound: COc1ccc2c(O[C@@H]3C[C@H]4C(=O)N[C@]5(C(=O)O)C[C@H]5/C=C\CCCCC[C@H](NC(=O)OC5CCCC5)C(=O)N4C3)cc(-c3csc(NC(C)C)n3)nc2c1 [CILUPREVIR]
IC50 [4]: 3 nM
EC50 (Hepatitis C virus): 2 nM

Compound: C=C[C@@H]1C[C@]1(NC(=O)[C@@H]1C[C@@H](Oc2cc(-c3csc(NC(=O)CC)n3)nc3c(F)c(OC)ccc23)CN1C(=O)[C@@H](NC(=O)OC1CCCC1)C(C)(C)C)C(=O)O
IC50 [4]: 7 nM
EC50 (Hepatitis C virus): 36 nM

Compound: C=C[C@@H]1C[C@]1(NC(=O)[C@@H]1C[C@@H](Oc2cc(-c3csc(NC(=O)OC(C)C)n3)nc3c(Br)c(OC)ccc23)CN1C(=O)[C@@H](NC(=O)OC1CCCC1)C(C)(C)C)C(=O)O
IC50 [4]: 6 nM
EC50 (Hepatitis C virus): 6 nM

Compound: C=C[C@@H]1C[C@]1(NC(=O)[C@@H]1C[C@@H](Oc2cc(-c3csc(NC(=O)CC)n3)nc3c(Br)c(OC)ccc23)CN1C(=O)[C@@H](NC(=O)OC1CCCC1)C(C)(C)C)C(=O)O
IC50 [4]: 7 nM
EC50 (Hepatitis C virus): 5 nM

Compound: C=C[C@@H]1C[C@]1(NC(=O)[C@@H]1C[C@@H](Oc2cc(-c3csc(NC(=O)CC)n3)nc3c(Cl)c(OC)ccc23)CN1C(=O)[C@@H](NC(=O)OC1CCCC1)C(C)(C)C)C(=O)O
IC50 [4]: 7 nM
EC50 (Hepatitis C virus): 11 nM

Now from value to compound:

Cmax [1]: 820 nM
bioavailability [2]: 56%
clearance [3]: 15 mL/min/kg
IC50 [4]: 10 nM
EC50 (Hepatitis C virus): 17 nM
AUC(0-inf) [5]: 3.5 µM·h
half-life [6]: 1.7 h
Vd [7]: 1.8 L/kg
Compound: C=C[C@@H]1C[C@]1(NC(=O)[C@@H]1C[C@@H](Oc2cc(-c3csc(NC(=O)CC)n3)nc3c(C)c(OC)ccc23)CN1C(=O)[C@@H](NC(=O)OC1CCCC1)C(C)(C)C)C(=O)O

IC50 [4]: 43 nM
Compound: C=C[C@@H]1C[C@]1(NC(=O)[C@@H]1C[C@@H](Oc2cc(-c3csc(NC(C)C)n3)nc3cc(OC)ccc23)CN1C(=O)[C@@H](NC(=O)OC(C)(C)C)C(C)(C)C)C(=O)O

Cmax [1]: 1100 nM
bioavailability [2]: 39%
clearance [3]: 14 mL/min/kg
IC50 [4]: 17 nM
EC50 (Hepatitis C virus): 68 nM
AUC(0-inf) [5]: 2.8 µM·h
half-life [6]: 1.2 h
Vd [7]: 0.83 L/kg
Compound: C=C[C@@H]1C[C@]1(NC(=O)[C@@H]1C[C@@H](Oc2cc(-c3csc(NC(=O)CC(C)(C)C)n3)nc3cc(OC)ccc23)CN1C(=O)[C@@H](NC(=O)OC1CCCC1)C(C)(C)C)C(=O)O

IC50 [4]: 18 nM
EC50 (Hepatitis C virus): 90 nM
Compound: C=C[C@@H]1C[C@]1(NC(=O)[C@@H]1C[C@@H](Oc2cc(-c3csc(NC(C)C)n3)nc3cc(OC)ccc23)CN1C(=O)[C@@H](NC(=O)OC1CCCCC1)C(C)(C)C)C(=O)O

IC50 [4]: 3 nM
EC50 (Hepatitis C virus): 3 nM
Compound: C=C[C@@H]1C[C@]1(NC(=O)[C@@H]1C[C@@H](Oc2cc(-c3csc(NC(=O)C(C)C)n3)nc3c(Br)c(OC)ccc23)CN1C(=O)[C@@H](NC(=O)OC1CCCC1)C(C)(C)C)C(=O)O [FALDAPREVIR]

IC50 [4]: 12 nM
EC50 (Hepatitis C virus): 110 nM
Compound: C=C[C@@H]1C[C@]1(NC(=O)[C@@H]1C[C@@H](Oc2cc(-c3csc(NC(C)C)n3)nc3cc(OC)ccc23)CN1C(=O)[C@@H](NC(=O)OC1CCC1)C(C)(C)C)C(=O)O

IC50 [4]: 5 nM
EC50 (Hepatitis C virus): 34 nM
Compound: C=C[C@@H]1C[C@]1(NC(=O)[C@@H]1C[C@@H](Oc2cc(-c3csc(NC(C)=O)n3)nc3cc(OC)ccc23)CN1C(=O)[C@@H](NC(=O)OC1CCCC1)C(C)(C)C)C(=O)O

IC50 [4]: 15 nM
EC50 (Hepatitis C virus): 40 nM
Compound: C=C[C@@H]1C[C@]1(NC(=O)[C@@H]1C[C@@H](Oc2cc(-c3csc(NC(C)C)n3)nc3c(C)c(OC)ccc23)CN1C(=O)[C@@H](NC(=O)OC1CCCC1)C(C)(C)C)C(=O)O

Cmax [1]: 790 nM
bioavailability [2]: 54%
clearance [3]: 24 mL/min/kg
IC50 [4]: 14 nM
EC50 (Hepatitis C virus): 45 nM
AUC(0-inf) [5]: 2.4 µM·h
half-life [6]: 2.6 h
Vd [7]: 3.7 L/kg
Compound: C=C[C@@H]1C[C@]1(NC(=O)[C@@H]1C[C@@H](Oc2cc(-c3csc(NC(C)C)n3)nc3cc(OC)ccc23)CN1C(=O)[C@@H](NC(=O)OC1CCCC1)C(C)(C)C)C(=O)O

IC50 [4]: 320 nM
Compound: C=C[C@@H]1C[C@]1(NC(=O)[C@@H]1C[C@@H](Oc2cc(-c3csc(NC(C)C)n3)nc3cc(OC)ccc23)CN1C(=O)[C@@H](O)C(C)(C)C)C(=O)O

IC50 [4]: 8 nM
EC50 (Hepatitis C virus): 19 nM
Compound: C=C[C@@H]1C[C@]1(NC(=O)[C@@H]1C[C@@H](Oc2cc(-c3csc(NC(C)=O)n3)nc3c(C)c(OC)ccc23)CN1C(=O)[C@@H](NC(=O)OC1CCCC1)C(C)(C)C)C(=O)O

Source: ChEMBL document CHEMBL1240512, “Discovery of a potent and selective noncovalent linear inhibitor of the hepatitis C virus NS3 protease (BI 201335)” (J Med Chem, 2010)
